According to ChEMBL document CHEMBL2040797, “Synthesis of benzimidazoles bearing oxadiazole nucleus as anticancer agents” (2012):

Legend:
Assay type in all cases: functional
NCI-H322M = assay: Growth inhibition of human NCI-H322M cells at 10 uM after 48 hrs by sulforhodamine B assay; conditions: read-out: GI
In short: (§1)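 NCI one-dose primary screen at 10 (printed mM) across the 60-line panel. Cells in RPMI 1640 with 5% FBS and 2 mM L-glutamine, plated at 5000–40,000 cells/well and incubated 24 h before dosing. Exposure 48 h at 37 °C, 5% CO2. Adherent cells were fixed with cold TCA, suspension cells fixed after settling. SRB stain, absorbance 515 nm. Reported as percent growth of treated cells relative to control.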

COLO 205 [1] = assay: Growth inhibition of human COLO205 cells at 10 uM after 48 hrs by sulforhodamine B assay; conditions: COLO 205, 48 h, read-out: GI; in short: as §1
HCT-116 = assay: Growth inhibition of human HCT116 cells at 10 uM after 48 hrs by sulforhodamine B assay; conditions: HCT-116, 48 h, read-out: GI; in short: as §1
KM12 = assay: Growth inhibition of human KM12 cells at 10 uM after 48 hrs by sulforhodamine B assay; conditions: KM12, 48 h, read-out: GI; in short: as §1
SNB-75 = assay: Growth inhibition of human SNB75 cells at 10 uM after 48 hrs by sulforhodamine B assay; conditions: SNB-75, 48 h, read-out: GI
In short: (§2)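 NCI-60 single-dose screen. Cells grown in RPMI 1640 with 5% FBS and L-glutamine, plated at 5000–40,000 cells/well by doubling time, and preincubated 24 h at 37 °C, 5% CO2. Compound stocks in DMSO, added at one concentration, then incubated 48 h. Adherent cells fixed with cold TCA (10% final), stained with 0.4% SRB, dye solubilized in 10 mM Tris base, A515 read. Reported as percent growth relative to untreated control.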

SK-MEL-2 = assay: Growth inhibition of human SK-MEL-2 cells at 10 uM after 48 hrs by sulforhodamine B assay; conditions: SK-MEL-2, 48 h, read-out: GI; in short: as §1
OVCAR-3 = assay: Growth inhibition of human OVCAR3 cells at 10 uM after 48 hrs by sulforhodamine B assay; conditions: OVCAR-3, 48 h, read-out: GI; in short: as §1
OVCAR-5 = assay: Growth inhibition of human OVCAR5 cells at 10 uM after 48 hrs by sulforhodamine B assay; conditions: OVCAR-5, 48 h, read-out: GI; in short: as §1
RXF 393 = assay: Growth inhibition of human RXF393 cells at 10 uM after 48 hrs by sulforhodamine B assay; conditions: RXF 393, 48 h, read-out: GI; in short: as §1
TK-10 = assay: Growth inhibition of human TK10 cells at 10 uM after 48 hrs by sulforhodamine B assay; conditions: TK-10, 48 h, read-out: GI; in short: as §2
RPMI-8226 = assay: Cytotoxicity against human RPMI8226 cells after 48 hrs by sulforhodamine B assay; conditions: RPMI-8226, 48 h
In short: (§3)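 NCI 60-panel screen. Cells were grown in RPMI 1640 with 5% FBS and L-glutamine and plated at 5000–40,000 cells/well according to doubling time. They were preincubated 24 h at 37 °C, 5% CO2, then exposed 48 h to five 10-fold dilutions. Adherent cells were fixed with cold TCA, final 10%; suspension cells were fixed after settling. Cells were stained with 0.4% SRB and read at 515 nm. Tz/C/Ti growth curves gave GI50, TGI and LC50.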

SR = assay: Cytotoxicity against human SR cells after 48 hrs by sulforhodamine B assay; in short: as §3
HOP-62 = assay: Cytotoxicity against human HOP62 cells after 48 hrs by sulforhodamine B assay; conditions: HOP-62, 48 h; in short: as §3
COLO 205 [2] = assay: Cytotoxicity against human COLO205 cells after 48 hrs by sulforhodamine B assay; conditions: COLO 205, 48 h; in short: as §3
HCC 2998 = assay: Cytotoxicity against human HCC2998 cells after 48 hrs by sulforhodamine B assay; conditions: HCC 2998, 48 h; in short: as §3
HT-29 = assay: Cytotoxicity against human HT-29 cells after 48 hrs by sulforhodamine B assay; conditions: HT-29, 48 h; in short: as §3
SK-MEL-5 = assay: Cytotoxicity against human SK-MEL-5 cells after 48 hrs by sulforhodamine B assay; conditions: SK-MEL-5, 48 h; in short: as §3
UACC-257 = assay: Cytotoxicity against human UACC257 cells after 48 hrs by sulforhodamine B assay; conditions: UACC-257, 48 h
In short: (§4)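 NCI 60 panel five-dose screen. Cells in RPMI 1640 with 5% FBS and 2 mM L-glutamine, plated at 5000–40,000 cells/well and preincubated 24 h. Compounds were tested at five 10-fold concentrations (0.01–100) for 48 h at 37 °C, 5% CO2. Cells were fixed with TCA and stained with SRB, absorbance 515 nm. GI50, TGI and LC50 were taken from % growth curves against time-zero and control.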

OVCAR-4 = assay: Cytotoxicity against human OVCAR4 cells after 48 hrs by sulforhodamine B assay; conditions: OVCAR-4, 48 h; in short: as §3
786-0 = assay: Cytotoxicity against human 786-0 cells after 48 hrs by sulforhodamine B assay; conditions: 786-0, 48 h; in short: as §3
A498 = assay: Cytotoxicity against human A498 cells after 48 hrs by sulforhodamine B assay; conditions: A498, 48 h; in short: as §3
CAKI-1 = assay: Cytotoxicity against human Caki1 cells after 48 hrs by sulforhodamine B assay; conditions: CAKI-1, 48 h; in short: as §3
UO-31 = assay: Cytotoxicity against human UO31 cells after 48 hrs by sulforhodamine B assay; conditions: UO-31, 48 h; in short: as §4
MCF7 = assay: Cytotoxicity against human MCF7 cells after 48 hrs by sulforhodamine B assay; conditions: MCF7, 48 h; in short: as §3
MDA-MB-468 = assay: Cytotoxicity against human MDA-MB-468 cells after 48 hrs by sulforhodamine B assay; conditions: MDA-MB-468, 48 h; in short: as §3
CCRF-CEM = assay: Growth inhibition of human CCRF-CEM cells at 10 uM after 48 hrs by sulforhodamine B assay; conditions: read-out: GI; in short: as §1
MOLT-4 = assay: Growth inhibition of human MOLT4 cells at 10 uM after 48 hrs by sulforhodamine B assay; conditions: MOLT-4, 48 h, read-out: GI; in short: as §1
[3] = read-out: LC50 (the source's name)

O=C(CCc1nnc(-c2ccc(Cl)cc2Cl)o1)c1nc2ccccc2[nH]1
inhibition of growth at 10 µM (NCI-H322M): 24%
inhibition of growth at 10 µM (COLO 205 [1]): 37.4%
inhibition of growth at 10 µM (HCT-116): 77.9%
inhibition of growth at 10 µM (KM12): 71.3%
inhibition of growth at 10 µM (SNB-75): 36.6%
inhibition of growth at 10 µM (SK-MEL-2): 40.6%
inhibition of growth at 10 µM (OVCAR-3): 33.6%
inhibition of growth at 10 µM (OVCAR-5): 18.9%
inhibition of growth at 10 µM (RXF 393): 18.4%
inhibition of growth at 10 µM (TK-10): 36%
GI50 (RPMI-8226): 3.61 µM
TGI (RPMI-8226): 23.3 µM
CC50 (RPMI-8226; [3]): 100 µM
GI50 (SR): 2.63 µM
TGI (SR): 15.2 µM
CC50 (SR; [3]): 100 µM
GI50 (HOP-62): 7.67 µM
TGI (HOP-62): 41.3 µM
CC50 (HOP-62; [3]): 100 µM
GI50 (COLO 205 [2]): 2.66 µM
TGI (COLO 205 [2]): 7.08 µM
CC50 (COLO 205 [2]; [3]): 100 µM
GI50 (HCC 2998): 6.52 µM
TGI (HCC 2998): 32.3 µM
CC50 (HCC 2998; [3]): 100 µM
GI50 (HT-29): 3.77 µM
TGI (HT-29): 55.1 µM
CC50 (HT-29; [3]): 100 µM
GI50 (SK-MEL-5): 2.88 µM
TGI (SK-MEL-5): 14.9 µM
CC50 (SK-MEL-5; [3]): 64.6 µM
GI50 (UACC-257): 13.7 µM
TGI (UACC-257): 44.4 µM
CC50 (UACC-257; [3]): 100 µM
GI50 (OVCAR-4): 5.93 µM
TGI (OVCAR-4): 100 µM
CC50 (OVCAR-4; [3]): 100 µM
GI50 (786-0): 10.7 µM
TGI (786-0): 45.5 µM
CC50 (786-0; [3]): 100 µM
GI50 (A498): 1.53 µM
TGI (A498): 10.1 µM
CC50 (A498; [3]): 100 µM
GI50 (CAKI-1): 3.49 µM
TGI (CAKI-1): 41.1 µM
CC50 (CAKI-1; [3]): 100 µM
GI50 (UO-31): 6.71 µM
TGI (UO-31): 32.9 µM
CC50 (UO-31; [3]): 100 µM
GI50 (MCF7): 4.57 µM
TGI (MCF7): 100 µM
CC50 (MCF7; [3]): 100 µM
GI50 (MDA-MB-468): 0.797 µM
TGI (MDA-MB-468): 12.2 µM
CC50 (MDA-MB-468; [3]): 100 µM
inhibition of growth at 10 µM (CCRF-CEM): 52.7%
inhibition of growth at 10 µM (MOLT-4): 79.3%
